Results taken from the RNAGym collection of RNA variant scans (doi:10.1101/gad.245936.114).
Variants at the floor of the assay were thinned out.

B1: tRNA (parent)
chain: CUCUCGGUAGCCAAGUUGGUUUAAGGCGCAAGACUUUAAUUUAUCACUACGAAAUCUUGAGAUCGGGCGUUCGACUCGCCCCCGGGAGAUUUUUUCCUCGAGCAA

Variants of: B1
Assay: nonsense suppression (GFP-seq) (ratio to wild type); higher = more function; SUP4oc tRNA, yeast GFP reporter sort-seq
How it was run: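 Sorted GFP/RFP bins of yeast were each Illumina-sequenced with a phred ≥30 cutoff; the cells held a genome-integrated ochre-suppressor tRNA variant from a library with ~3% random mutations, a galactose-driven GFP ochre reporter, and RFP. Culture was in raffinose/galactose medium containing 80 mg/L adenine. Nonsense suppression, termed GFPSEQ, is the median GFP/RFP of the bins weighted by each variant's estimated cell share per bin, relative to the unmutated parent tRNA, for variants reaching ≥100 reads and ≥30 cells.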
With CUCUCGGUAGCCAAGUUGGUUUAAGGCGCAAGACUUUAAUUUAUCACUACGAAAUCUUGAGGUCCGGCGUUCGACUCGCCCCCGGGAGAUUUUUUCCUCGAGCAA [A62G G65C] the nonsense suppression was ≤ 0.026.
Work on CUCUCGGUAGCCAAGUUGGUUUAAGGCGCAAGACUUUAAUUUAUCACUACGAAAUCUUGAUAUCGGGCGUUCGACUCGCCCUCGGGAGAUUUUUUCCUCGAGCAA [G61U C82U] yielded a nonsense suppression of 0.73.
With CUCUCGGUAGCCAAGUUGGUUUAAGGCGCAAGACUUUAAUUUAUCACUACGAAAUCUUGAUAUCGGGCGUUCGACUCUCCCCCGGGAGAUUUUUUCCUCGAGCAA [G61U G78U] the nonsense suppression was 0.165.
Variant CUCUCGGUAGCCAAGUUGGUUUAAGGCGCAAGACUUUAAUUUAUCACUACGAAAUCUUGAUAGCGGGCGUUCGACUCGCCCCCGGGAGAUUUUUUCCUCGAGCAA [G61U U63G] has a nonsense suppression of 0.232.
In the case of CUCUCGGUAGCCAAGUUGGUUUAAGGCGCAAGACUUUAAUUUAUCACUACGAAAUCUUGAUACCGGGCGUUCGACUCGCCCCCGGGAGAUUUUUUCCUCGAGCAA [G61U U63C], the nonsense suppression is reported as 0.808.
Variant CUCUCGGUAGCCAAGUUGGUUUAAGGCGCAAGACUUUAAUUUAUCACUACGAAAUCUUGAUAUCGGGCGUUCGACUCGCUCCCGGGAGAUUUUUUCCUCGAGCAA [G61U C80U] has a nonsense suppression of 0.677.
With CUCUCGGUAGCCAAGUUGGUUUAAGGCGCAAGACUUUAAUUUAUCACUACGAAAUCUUGAGCUUGGGCGUUCGACUCGCCCCCCGGAGAUUUUUUCCUCGAGCAA [A62C C64U G84C] the nonsense suppression was ≤ 0.026.
For CUCUCGGUAGCCAAGUUGGUUUAAGGCGCAAGACUUUAAUUUAUCACUACGAAAUCUUGAGCUGGGGCGUUCGACUCGCCCCCGGGAGAUUUUUUCCUCGAGCAA [A62C C64G], the nonsense suppression was ≤ 0.026.
Work on CUCUCGGUAGCCAAGUUGGUUUAAGGCGCAAGACUUUAAUUUAUCACUACGAAAUCUUGAUAUCGGGCGUUCGAUUCGCCCCCGAGAGAUUUUUUCCUCGAGCAA [G61U C75U G85A] yielded a nonsense suppression of 1.04.
With CUCUCGGUAGCCAAGUUGGUUUAAGGCGCAAGACUUUAAUUUAUCACUACGAAAUCUUGAUAUCGGGCGUUCGACCCGCCCCCGGGAGAUUUUUUCCUCGAGCAA [G61U U76C] the nonsense suppression was 0.911.
With CUCUCGGUAGCCAAGUUGGUUUAAGGCGCAAGACUUUAAUUUAUCACUACGAAAUCUUGAGGUCGGGCGUUCGAUUCGCCCCAGGGAGAUUUUUUCCUCGAGCAA [A62G C75U C83A] the nonsense suppression was ≤ 0.026.
For CUCUCGGUAGCCAAGUUGGUUUAAGGCGCAAGACUUUAAUUUAUCACUACGAAAUCUUGAGGUCGGGCGUUCGACUCUCCCCCGGGAGAUUUUUUCCUCGAGCAA [A62G G78U], the nonsense suppression was 0.0339.
For CUCUCGGUAGCCAAGUUGGUUUAAGGCGCAAGACUUUAAUUUAUCACUACGAAAUCUUGAGGCCGAGCGUUCGACUCGCCCCCGGGAGAUUUUUUCCUCGAGCAA [A62G U63C G66A], the nonsense suppression was ≤ 0.026.
With CUCUCGGUAGCCAAGUUGGUUUAAGGCGCAAGACUUUAAUUUAUCACUACGAAAUCUUGAGGUCGGGCGUUCGACUCGCCCCAGGGAGAUUUUUUCCUCGAGCAA [A62G C83A] the nonsense suppression was ≤ 0.026.
With CUCUCGGUAGCCAAGUUGGUUUAAGGCGCAAGACUUUAAUUUAUCACUACGAAAUCUUGAUAUCGGGCGUUCGAGUCGCCCCCGGGAGAUUUUUUCCUCGAGCAA [G61U C75G] the nonsense suppression was 1.08.
Work on CUCUCGGUAGCCAAGUUGGUUUAAGGCGCAAGACUUUAAUUUAUCACUACGAAAUCUUGAGUUCGGGCGUUCGACUCGCCCCCGGGAGAUUUUUUCCUCGAGCAA [A62U] yielded a nonsense suppression of 0.193.
For CUCUCGGUAGCCAAGUUGGUUUAAGGCGCAAGACUUUAAUUUAUCACUACGAAAUCUUGAGCUCGGGCGUUCGACUCGCCCCCGAGAGAUUUUUUCCUCGAGCAA [A62C G85A], the nonsense suppression was ≤ 0.026.
In the case of CUCUCGGUAGCCAAGUUGGUUUAAGGCGCAAGACUUUAAUUUAUCACUACGAAAUCUUGAUAUCGGGCGUACGACUCGCCCCCGGAAGAUUUUUUCCUCGAGCAA [G61U U71A G86A], the nonsense suppression is reported as ≤ 0.026.
With CUCUCGGUAGCCAAGUUGGUUUAAGGCGCAAGACUUUAAUUUAUCACUACGAAAUCUUGAGGUCGGGCGUUCGAGUCGCCCCCGGGAGAUUUUUUCCUCGAGCAA [A62G C75G] the nonsense suppression was 0.205.
Work on CUCUCGGUAGCCAAGUUGGUUUAAGGCGCAAGACUUUAAUUUAUCACUACGAAAUCUUGAGGUCGGGCGUUCGAAUCGCCCCCGGGAGAUUUUUUCCUCGAGCAA [A62G C75A] yielded a nonsense suppression of 0.219.
CUCUCGGUAGCCAAGUUGGUUUAAGGCGCAAGACUUUAAUUUAUCACUACGAAAUCUUGAGUUCGGGCGUUCGAGUCGCCCCCGGGAGAUUUUUUCCUCGAGCAA [A62U C75G] gave a nonsense suppression of 0.201.
For CUCUCGGUAGCCAAGUUGGUUUAAGGCGCAAGACUUUAAUUUAUCACUACGAAAUCUUGAUAUCGGUCGUUCGACUCGCCCCCGGGAGAUUUUUUCCUCGAGCAA [G61U G67U], the nonsense suppression was ≤ 0.026.
Variant CUCUCGGUAGCCAAGUUGGUUUAAGGCGCAAGACUUUAAUUUAUCACUACGAAAUCUUGAUAUCGGACGUUCGACUCGCCCCCGGGAGAUUUUUUCCUCGAGCAA [G61U G67A] has a nonsense suppression of 0.135.
With CUCUCGGUAGCCAAGUUGGUUUAAGGCGCAAGACUUUAAUUUAUCACUACGAAAUCUUGAGCUCGGGCGUUCGACUCACCCCCGGGAGAUUUUUUCCUCGAGCAA [A62C G78A] the nonsense suppression was ≤ 0.026.
With CUCUCGGUAGCCAAGUUGGUUUAAGGCGCAAGACUUUAAUUUAUCACUACGAAAUCUUGAGGUCGGGCGUUCGACUCGCUGCCGGGAGAUUUUUUCCUCGAGCAA [A62G C80U C81G] the nonsense suppression was ≤ 0.026.
With CUCUCGGUAGCCAAGUUGGUUUAAGGCGCAAGACUUUAAUUUAUCACUACGAAAUCUUGAGGUCGGACGUUCGACUCGCCCCCGGGAGAUUUUUUCCUCGAGCAA [A62G G67A] the nonsense suppression was ≤ 0.026.
In the case of CUCUCGGUAGCCAAGUUGGUUUAAGGCGCAAGACUUUAAUUUAUCACUACGAAAUCUUGAGCUCGGACGUUCGACUCGCCCCCGGGAGAUUUUUUCCUCGAGCAA [A62C G67A], the nonsense suppression is reported as ≤ 0.026.
